From PubChem BioAssay AID488947 (Sanford-Burnham Center for Chemical Genomics, 2010)
Calls of active or inactive are those of the source.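 Rule for the calls: active = compounds letting at most 1% of the green fluorescent tagged protein gather at the cell membrane; inactive = the rest.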

Target: G-protein coupled receptor 55 (Homo sapiens) (UniProt Q9Y2T6)
Experiment: GPR55 antagonists blocking PKCbII-GFP membrane recruitment, SAR follow-up, imaging, HEK293 (AID 488947)
Settings: HEK293 GPR55 + PKCbetaII-GFP
In short: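 System: Transfected HEK293 with GPR55 and PKCβII-GFP | Reagent: 10 µM AM251 | Times: Compound pre-incubation 15 min at 37 °C, then AM251 exposure 30 min | Buffer or medium: Serum-free MEM | Signal: Fluorescence imaging of GFP after 1% PFA fixation, scored by eye | Dosing: Four compound doses between 10 and 100 µM | Replicates: Duplicates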

Sequence of G-protein coupled receptor 55 (Homo sapiens) (Q9Y2T6 whole entry, looked up): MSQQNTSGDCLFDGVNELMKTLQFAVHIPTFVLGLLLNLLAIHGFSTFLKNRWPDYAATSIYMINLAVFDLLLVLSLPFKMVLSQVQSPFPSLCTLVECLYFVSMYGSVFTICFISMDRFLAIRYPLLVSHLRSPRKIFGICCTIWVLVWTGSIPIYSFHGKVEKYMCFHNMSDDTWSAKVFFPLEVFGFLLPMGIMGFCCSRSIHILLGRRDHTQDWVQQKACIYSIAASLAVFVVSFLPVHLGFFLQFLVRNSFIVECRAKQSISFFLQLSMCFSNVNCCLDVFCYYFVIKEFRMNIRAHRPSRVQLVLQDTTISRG

Row | outcome | Structure (SMILES)
1 | active; + | Cc1nc(N2CCN(C(=O)c3ccco3)CC2)c2c3c(sc2n1)CCCC3
2 | active | Cc1cc(C)c2nc(-c3ccccn3)cc(C(=O)Nc3ccc(S(=O)(=O)Nc4onc(C)c4C)cc3)c2c1
3 | active | Cc1ccc(C2(C(=O)N3CCC(n4nc(-c5ccccc5)oc4=O)CC3)CC2)cc1
